Reference: ChEMBL document CHEMBL5380801, “Development of Substituted Phenyl Dihydrouracil as the Novel Achiral Cereblon Ligands for Targeted Protein Degradation” (J Med Chem, 2023)
Calls of active or inactive are those of the source. The rule behind the calls is not given here.

Assays:
[1] = molecular target: Cereblon/Ikaros (Homo sapiens) (UniProt Q96SW2+Q13422); experiment: Protac activity at CRBN/IKZF1 in human MV4-11 cells assessed as induction of IKZF1 degradation at 1 to 10 uM measured after 24 hrs by Western blot analysis; type: cell-based; conditions: dose 1-10 µM
[2] = Stability of the compound in HCl solution at pH 1.0 assessed as parent compound remaining at 100 uM measured after 24 hrs by HPLC analysis; type: physicochemical; conditions: read-out: Stability
Procedure, shortened: (§1)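 Incubated in buffer at the stated pH at 37 °C; percent parent remaining after 24 h. Ring-opening hydrolysis of the glutarimide or dihydrouracil monitored.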

[3] = Stability in human plasma assessed as parent compound remaining measured after 4 hrs in presence of NADPH by LC-MS/MS analysis; type: ADME, cell-free; conditions: read-out: Stability
Procedure, shortened: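 Human plasma incubation; percent parent remaining reported after 4.0 h.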

[4] = molecular target: Protein cereblon/Eukaryotic peptide chain release factor GTP-binding subunit ERF3A (Homo sapiens) (UniProt Q96SW2+P15170); experiment: Protac activity at CRBN/GSPT1 in human MV4-11 cells assessed as induction of GSPT1 degradation at 1 to 10 uM measured after 24 hrs by Western blot analysis; type: cell-based; conditions: dose 1-10 µM
Sequence of Protein cereblon/Eukaryotic peptide chain release factor GTP-binding subunit ERF3A (Homo sapiens) (P15170 whole entry, looked up): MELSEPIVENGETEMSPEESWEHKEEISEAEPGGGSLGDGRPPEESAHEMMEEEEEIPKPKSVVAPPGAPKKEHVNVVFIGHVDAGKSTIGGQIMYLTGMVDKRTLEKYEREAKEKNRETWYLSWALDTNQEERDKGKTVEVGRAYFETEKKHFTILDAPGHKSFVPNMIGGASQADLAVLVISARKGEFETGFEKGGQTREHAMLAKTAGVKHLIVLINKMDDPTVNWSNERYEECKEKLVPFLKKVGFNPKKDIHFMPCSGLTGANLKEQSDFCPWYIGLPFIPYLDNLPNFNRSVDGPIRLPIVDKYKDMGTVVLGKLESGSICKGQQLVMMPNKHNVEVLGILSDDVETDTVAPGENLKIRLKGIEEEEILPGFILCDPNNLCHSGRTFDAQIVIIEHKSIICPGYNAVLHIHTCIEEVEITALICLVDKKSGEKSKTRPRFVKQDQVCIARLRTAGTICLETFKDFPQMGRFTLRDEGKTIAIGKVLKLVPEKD
Sequence of Protein cereblon/Eukaryotic peptide chain release factor GTP-binding subunit ERF3A (Homo sapiens) (Q96SW2 whole entry, looked up): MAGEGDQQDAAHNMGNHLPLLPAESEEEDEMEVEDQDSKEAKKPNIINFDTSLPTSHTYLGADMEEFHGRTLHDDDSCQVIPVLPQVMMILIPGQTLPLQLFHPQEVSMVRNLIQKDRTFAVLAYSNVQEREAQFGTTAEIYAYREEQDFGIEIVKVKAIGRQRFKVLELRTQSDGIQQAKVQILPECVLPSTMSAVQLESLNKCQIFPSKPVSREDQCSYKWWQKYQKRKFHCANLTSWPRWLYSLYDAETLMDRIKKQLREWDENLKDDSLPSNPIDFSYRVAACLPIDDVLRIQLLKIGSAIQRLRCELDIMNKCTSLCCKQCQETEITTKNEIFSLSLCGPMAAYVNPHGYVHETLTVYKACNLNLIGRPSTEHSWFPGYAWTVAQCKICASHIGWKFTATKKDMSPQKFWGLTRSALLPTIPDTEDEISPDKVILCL

[5] = Stability in human liver microsomes assessed as parent compound remaining measured after 0.5 hrs in presence of NADPH by LC-MS/MS analysis; type: ADME, Microsome; conditions: read-out: Stability
Procedure, shortened: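 Human liver microsome incubation; percent parent remaining reported after 0.5 h.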

[6] = molecular target: Protein cereblon/Zinc finger protein Aiolos (Homo sapiens) (UniProt Q96SW2+Q9UKT9); experiment: Protac activity at CRBN/IKZF3 in human MV4-11 cells assessed as induction of IKZF3 degradation at 1 to 10 uM measured after 24 hrs by Western blot analysis; type: cell-based; conditions: dose 1-10 µM
Sequence of Protein cereblon/Zinc finger protein Aiolos (Homo sapiens) (Q96SW2 whole entry, looked up): as above
Sequence of Protein cereblon/Zinc finger protein Aiolos (Homo sapiens) (Q9UKT9 whole entry, looked up): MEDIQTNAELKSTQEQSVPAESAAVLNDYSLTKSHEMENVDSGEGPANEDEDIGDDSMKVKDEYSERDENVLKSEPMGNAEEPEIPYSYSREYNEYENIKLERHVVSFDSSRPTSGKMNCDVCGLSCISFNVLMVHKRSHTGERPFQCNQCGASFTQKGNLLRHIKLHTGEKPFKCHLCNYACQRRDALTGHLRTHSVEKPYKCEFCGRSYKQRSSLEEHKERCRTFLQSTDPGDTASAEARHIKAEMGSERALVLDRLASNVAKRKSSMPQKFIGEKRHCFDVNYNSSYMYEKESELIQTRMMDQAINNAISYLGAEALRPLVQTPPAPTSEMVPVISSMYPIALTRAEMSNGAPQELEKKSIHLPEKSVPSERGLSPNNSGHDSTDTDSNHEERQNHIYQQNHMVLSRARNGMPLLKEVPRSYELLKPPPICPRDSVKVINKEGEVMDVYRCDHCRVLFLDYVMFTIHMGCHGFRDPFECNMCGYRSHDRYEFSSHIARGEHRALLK

[7] = Stability of the compound in potassium phosphate buffer at pH 7.4 assessed as parent compound remaining at 100 uM measured after 24 hrs by HPLC analysis; type: physicochemical; conditions: read-out: Stability; procedure, shortened: as §1
[8] = Stability of the compound in bicine buffer at pH 8.8 assessed as parent compound remaining at 100 uM measured after 24 hrs by HPLC analysis; type: physicochemical; conditions: read-out: Stability; procedure, shortened: as §1
MV4-11 [9] = experiment: Induction of apoptosis in human MV4-11 cells assessed as early apoptotic cells at 1 uM measured after 48 hrs by Annexin V-FITC staining based flow cytometry (reference value: 0%); type: functional
MV4-11 [10] = experiment: Induction of apoptosis in human MV4-11 cells assessed as early apoptotic cells at 0.01 uM measured after 48 hrs by Annexin V-FITC staining based flow cytometry (reference value: 0%); type: functional
MV4-11 [11] = experiment: Induction of apoptosis in human MV4-11 cells assessed as late apoptotic cells at 0.1 uM measured after 48 hrs by Annexin V-FITC staining based flow cytometry (reference value: 0.42%); type: functional
MV4-11 [12] = experiment: Induction of apoptosis in human MV4-11 cells assessed as early apoptotic cells at 10 uM measured after 48 hrs by Annexin V-FITC staining based flow cytometry (reference value: 0%); type: functional
MV4-11 [13] = experiment: Induction of apoptosis in human MV4-11 cells assessed as necrotic cells at 10 uM measured after 48 hrs by Annexin V-FITC staining based flow cytometry (reference value: 0.86%); type: functional
MV4-11 [14] = experiment: Induction of apoptosis in human MV4-11 cells assessed as necrotic cells at 1 uM measured after 48 hrs by Annexin V-FITC staining based flow cytometry (reference value: 0.86%); type: functional
MV4-11 [15] = experiment: Induction of apoptosis in human MV4-11 cells assessed as necrotic cells at 0.1 uM measured after 48 hrs by Annexin V-FITC staining based flow cytometry (reference value: 0.86%); type: functional
MV4-11 [16] = experiment: Induction of apoptosis in human MV4-11 cells assessed as viable cells at 0.1 uM measured after 48 hrs by Annexin V-FITC staining based flow cytometry (reference value: 98.7%); type: functional; conditions: read-out: Activity
MV4-11 [17] = experiment: Induction of apoptosis in human MV4-11 cells assessed as caspase 3 cleavage at 0.01 to 10 nM; type: functional, cell-based; conditions: MV4-11, dose upper 10.0 µM, in the assay text read “0.01 to 10 uM” for “0.01 to 10 nM”
Procedure, shortened: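 MV4;11 cells treated with the indicated concentrations for 24 h, or for the indicated times. […] Blocked in 5% BSA/TBST; anti-caspase 3 and anti-β-actin overnight in the cold, HRP secondary 1 h at room temperature; ECL detection of full-length and cleaved caspase 3.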

MV4-11 [18] = experiment: Induction of cell cycle arrest in human MV4-11 cells assessed as decrease in accumulation of cells at S phase at 0.01 to 10 uM incubated for 48 hrs by PI staining based flow cytometry analysis; type: functional; conditions: dose 0.01-10 µM
Procedure, shortened: (§2)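 Cell-cycle distribution determined by flow cytometry (Attune) in MV4;11 cells seeded in 6-well plates and treated with the indicated concentrations for 48 h.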

MV4-11 [19] = experiment: Induction of apoptosis in human MV4-11 cells assessed as viable cells at 0.01 uM measured after 48 hrs by Annexin V-FITC staining based flow cytometry (reference value: 98.7%); type: functional; conditions: read-out: Activity
MV4-11 [20] = experiment: Induction of apoptosis in human MV4-11 cells assessed as late apoptotic cells at 10 uM measured after 48 hrs by Annexin V-FITC staining based flow cytometry (reference value: 0.42%); type: functional
MV4-11 [21] = experiment: Induction of apoptosis in human MV4-11 cells assessed as viable cells at 1 uM measured after 48 hrs by Annexin V-FITC staining based flow cytometry (reference value: 98.7%); type: functional; conditions: read-out: Activity
MV4-11 [22] = experiment: Induction of apoptosis in human MV4-11 cells assessed as late apoptotic cells at 1 uM measured after 48 hrs by Annexin V-FITC staining based flow cytometry (reference value: 0.42%); type: functional
MV4-11 [23] = experiment: Induction of apoptosis in human MV4-11 cells assessed as late apoptotic cells at 0.01 uM measured after 48 hrs by Annexin V-FITC staining based flow cytometry (reference value: 0.42%); type: functional
MV4-11 [24] = experiment: Induction of apoptosis in human MV4-11 cells assessed as viable cells at 10 uM measured after 48 hrs by Annexin V-FITC staining based flow cytometry (reference value: 98.7%); type: functional; conditions: read-out: Activity
MV4-11 [25] = experiment: Induction of cell cycle arrest in human MV4-11 cells assessed as accumulation of cells at G1 phase at 0.01 to 10 uM incubated for 48 hrs by PI staining based flow cytometry analysis; type: functional; conditions: dose 0.01-10 µM; procedure, shortened: as §2
MV4-11 [26] = experiment: Antiproliferative activity at human MV4-11 cells assessed as reduction in cell viability measured after 72 hrs by Alamar blue dye based analysis; type: functional; conditions: MV4-11, 72 h
Procedure, shortened: (§3)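 MV4;11 cells (RPMI1640, 10% FBS, 1% Pen/Strep, 37 °C, 5% CO2, used within 20 passages) seeded at 5000–10000 cells/well, then given DMSO or compound at the indicated doses for 72 h. AlamarBlue then added; fluorescence read at ex 530–560 nm, em 590 nm. Signal normalized to DMSO-treated cells; IC50 calculated.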

MV4-11 [27] = experiment: Induction of apoptosis in human MV4-11 cells assessed as necrotic cells at 0.01 uM measured after 48 hrs by Annexin V-FITC staining based flow cytometry (reference value: 0.86%); type: functional
MV4-11 [28] = experiment: Induction of apoptosis in human MV4-11 cells assessed as early apoptotic cells at 0.1 uM measured after 48 hrs by Annexin V-FITC staining based flow cytometry (reference value: 0%); type: functional
[29] = molecular target: Protein cereblon/DNA damage-binding protein 1 (Homo sapiens, UniProt Q96SW2); experiment: Binding affinity to recombinant human CRBN/DDB1 assessed as dissociation constant incubated for 20 mins by fluorescence polarization assay; type: protein assay
Sequence of Protein cereblon/DNA damage-binding protein 1 (Q96SW2 whole entry): as the sequence (Q96SW2 whole entry, looked up) above
Sequence of Protein cereblon/DNA damage-binding protein 1 (Q16531 whole entry, further chain): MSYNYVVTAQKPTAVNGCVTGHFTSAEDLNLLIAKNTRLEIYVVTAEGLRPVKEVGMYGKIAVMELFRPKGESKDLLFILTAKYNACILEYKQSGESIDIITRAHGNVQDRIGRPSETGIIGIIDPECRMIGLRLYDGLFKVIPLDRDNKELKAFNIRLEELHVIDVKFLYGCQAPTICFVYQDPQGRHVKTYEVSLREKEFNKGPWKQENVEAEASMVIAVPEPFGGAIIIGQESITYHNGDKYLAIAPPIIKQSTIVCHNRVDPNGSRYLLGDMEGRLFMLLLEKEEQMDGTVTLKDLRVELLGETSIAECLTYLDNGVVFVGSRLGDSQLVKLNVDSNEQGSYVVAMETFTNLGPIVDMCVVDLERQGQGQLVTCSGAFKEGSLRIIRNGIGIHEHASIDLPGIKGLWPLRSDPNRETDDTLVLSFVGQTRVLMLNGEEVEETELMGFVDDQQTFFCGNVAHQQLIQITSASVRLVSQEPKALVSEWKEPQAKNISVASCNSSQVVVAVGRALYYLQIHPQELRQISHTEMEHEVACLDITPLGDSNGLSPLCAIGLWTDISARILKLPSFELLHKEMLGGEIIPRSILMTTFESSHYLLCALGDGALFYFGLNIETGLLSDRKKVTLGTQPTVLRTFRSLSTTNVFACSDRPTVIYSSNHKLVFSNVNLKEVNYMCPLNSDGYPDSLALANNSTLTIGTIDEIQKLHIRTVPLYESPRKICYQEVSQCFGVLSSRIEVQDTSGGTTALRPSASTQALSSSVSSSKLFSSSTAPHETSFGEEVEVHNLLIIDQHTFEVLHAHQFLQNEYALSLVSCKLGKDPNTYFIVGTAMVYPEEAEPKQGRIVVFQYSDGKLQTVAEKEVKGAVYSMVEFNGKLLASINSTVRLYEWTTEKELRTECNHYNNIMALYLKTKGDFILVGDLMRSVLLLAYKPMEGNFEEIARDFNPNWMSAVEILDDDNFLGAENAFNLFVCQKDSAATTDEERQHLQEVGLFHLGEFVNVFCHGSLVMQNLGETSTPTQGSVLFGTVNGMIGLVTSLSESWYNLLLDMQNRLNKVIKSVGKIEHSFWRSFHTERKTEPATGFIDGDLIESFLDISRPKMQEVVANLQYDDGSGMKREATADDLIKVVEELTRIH

[30] = molecular target: Protein cereblon/Bromodomain-containing protein 4 (Homo sapiens) (UniProt O60885+Q96SW2); experiment: Protac activity at CRBN/BRD4 in human MV4-11 cells assessed as degradation of BRD4 at 0.01 to 1 uM incubated for 24 hrs; type: cell-based; conditions: dose 0.01-1 µM
Sequence of Protein cereblon/Bromodomain-containing protein 4 (Homo sapiens) (Q96SW2 whole entry, looked up, other chains not shown): as the sequence (Q96SW2 whole entry, looked up) above

MV4-11 [31] = experiment: Antiproliferative activity at human MV4-11 cells assessed as reduction in cell viability at upto 100 uM measured after 72 hrs by Alamar blue dye based analysis; type: functional; procedure, shortened: as §3
[32] = Stability of the compound in bicine buffer at pH 8.8 assessed as parent compound remaining at 100 uM measured after 2 hrs by HPLC analysis; type: physicochemical; conditions: read-out: Stability
Procedure, shortened: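 Incubated in pH 8.8 buffer; percent parent remaining reported after 2 h.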

SMILES	Activity [1]	remaining at 24 h, 100 µM [2]	remaining at 4 h [3]	Activity [4]	remaining at 0.5 h [5]	Activity [6]	remaining at 24 h, 100 µM [7]	remaining at 24 h, 100 µM [8]	Kd [29]	also measured
Cc1c(C#CCNC(=O)OC(C)(C)C)cccc1N1CCC(=O)NC1=O	inactive	> 99%	97%	inactive	87%	inactive	> 99%	93%	–	–
Cc1sc2c(c1C)C(c1ccc(Cl)cc1)=N[C@@H](CC(=O)NC1CCN(C(=O)COc3cccc(N4CCC(=O)NC4=O)c3C)CC1)c1nnc(C)n1-2	–	–	–	–	–	–	–	–	–	Activity (MV4-11 [9]): 0.49%; Activity (MV4-11 [10]): 0.32%; Activity (MV4-11 [11]): 42.3%; Activity (MV4-11 [12]): 5.77%; Activity (MV4-11 [13]): 16.9%; Activity (MV4-11 [14]): 48.7%; Activity (MV4-11 [15]): 39.4%; viability at 0.1 µM (MV4-11 [16]): 17.1%; Activity (MV4-11 [17]): Active; Activity (MV4-11 [18]): Active; viability at 0.01 µM (MV4-11 [19]): 77.2%; Activity (MV4-11 [20]): 88.7%; viability at 1 µM (MV4-11 [21]): 7.3%; Activity (MV4-11 [22]): 43.6%; Activity (MV4-11 [23]): 13.4%; viability at 10 µM (MV4-11 [24]): 3.88%; Activity (MV4-11 [25]): Active; IC50 (MV4-11 [26]): 1.1 nM; Activity (MV4-11 [27]): 9.13%; Activity (MV4-11 [28]): 1.13%
Cc1ccccc1N1CCC(=O)NC1=O	–	–	–	–	–	–	–	–	1240 nM	–
CC(C)(C)OC(=O)NCC#Cc1cccc(N2CCC(=O)NC2=O)c1	–	–	–	–	–	–	–	–	530 nM	–
Cc1sc2c(c1C)C(c1ccc(Cl)cc1)=N[C@@H](CC(=O)NC1CCN(C(=O)COc3cccc(N4CCC(=O)N(C)C4=O)c3C)CC1)c1nnc(C)n1-2	–	–	–	–	–	–	–	–	–	Activity [30]: inactive
Nc1cccc2c1CN(C1CCC(=O)NC1=O)C2=O (stereo not given) [LENALIDOMIDE]	–	> 99%	62%	–	89%	–	39%	–	–	remaining at 2 h, 100 µM [32]: 20%
Cc1c(OCC(=O)OC(C)(C)C)cccc1N1CCC(=O)NC1=O	–	–	–	–	–	–	–	–	1200 nM	–

Further lines, with some results ahead:

Activity [1]	remaining at 24 h, 100 µM [2]	remaining at 4 h [3]	Activity [4]	remaining at 0.5 h [5]	Activity [6]	remaining at 24 h, 100 µM [7]	remaining at 24 h, 100 µM [8]	SMILES	Kd [29]	also measured
inactive	> 99%	81%	inactive	85%	inactive	> 99%	95%	Cc1c(OCC(=O)N2CCCCC2)cccc1N1CCC(=O)NC1=O	1100 nM	Activity (MV4-11 [31]): inactive
inactive	> 99%	102%	inactive	90%	inactive	> 99%	90%	CC(=O)NCCC#Cc1cccc(N2CCC(=O)NC2=O)c1C	630 nM	–
inactive	> 99%	88%	inactive	100%	inactive	> 99%	95%	CCNC(=O)COc1cccc(N2CCC(=O)NC2=O)c1C	2140 nM	–
